Each structure is given as a SMILES string. Screen size: about 2,500 compounds; about 1,200 (48%) were called active.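 Rule for the calls: active = mean activation above the low control average plus 3 SD, as set in the primary screen (cut at about 12% in these data); inactive = the rest.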 The set was probably picked from earlier hits. The list shows a part of the results.

This assay has as its target Troponin I, cardiac muscle (Homo sapiens) + Troponin T, cardiac muscle (Homo sapiens) + Troponin C, slow skeletal and cardiac muscles (Homo sapiens) (UniProt P19429+P45379+P63316). Briefly: calcium sensitizers of cardiac thin filaments – biochemical, IANBD-TnC fluorescence, triplicate, confirmation (AID 504383).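 Note: 0% = DMSO at 0.472 mM calcium and 100% = DMSO at 2.9 mM calcium.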 The conditions noted are these: IANBD-labeled cardiac RTF, Ca2+ sensitivity fluorescence; at 7.2 µM; stronger effect = higher value; scaled from EC20 to saturating calcium; tested at EC20 calcium, 0.472 mM. Summed up: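 Material: labelled regulated thin filaments; Reagent: 0.472 mM calcium; Incubation: 15 min compound incubation with filaments at 25 °C; Detection: filament fluorescence intensity; Evaluation: fluorescence increase normalised to calcium controls; Benchmarks: low control EC20 calcium, high control EC100 calcium.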
For `Cc1nc(-c2ccc(C#N)cc2)cs1`, the activation was 8.7% (inactive). `COC(=O)N/N=C/c1cccnc1`: the activation was 2.85% (inactive). Then `Fc1ccc(-c2nnc(-c3ccc(Cl)cc3Cl)o2)cc1`, with 54% (active); and `CCOCCCNC(=S)NCCCNc1nc2c(C)cc(C)cc2cc1C#N`, with 7.25% (inactive); and `OCC[n+]1ccc(/C=C/c2c[nH]c3ccccc23)cc1`, with 6.81% (inactive). For `Oc1cccc(Nc2nc(O)c(/C=C3\C=Nc4ccccc43)s2)c1`, the activation was 127% (active). Regarding `O=C(Cn1cnc2c(cnn2-c2ccccc2)c1=O)Nc1ccc(S(=O)(=O)N2CCOCC2)cc1`, the activation is 31% (active). As for `COc1ncnc2c1NC1=C(S2)C(=NCCC(=O)O)CC(C)(C)C1`, the activation was 70.3% (active). Then `N#C/C(=C/c1ccc(-c2ccccc2)o1)c1nc(-c2cccs2)cs1`, with 105% (active). `COc1ccc(-n2nc3c(N4CCC(C(=O)N5CCC(C)CC5)CC4)nnc(C)c3c2C)cc1`: the activation is 2.83% (inactive). Then `COc1ccccc1C(=O)Nc1ccc(OC(C)C(=O)N2CCOCC2)cc1` (stereo not drawn), with 2020% (active); and `COC(=O)c1c(-c2ccc(OC)c(OC)c2)csc1N`, with 13% (active); and `CC(C)N1CC=C2C(C#N)=C(N)C(C#N)(C#N)C(c3ccccc3)C2C1` (stereo not drawn), with 6.28% (inactive). The figure for `Cc1ccc(C(=O)NCC(=O)OCC(=O)N(CC(C)C)c2c(N)n(Cc3ccccc3)c(=O)[nH]c2=O)cc1` is 8.28% (inactive); for `CC1=C/C(=C\C=C(C#N)C#N)N(C)c2ccccc21` it is 8.37% (inactive); for `CC1CC1c1ccc(/C=C(\C#N)C(=O)Nc2ccc(Cl)cc2Cl)o1` (stereo not drawn) it is 19.9% (active). Turning to `COc1ccccc1-c1nnc(SCc2nc3ccccc3s2)n1C`, the activation was 29.9% (active).

Consider `CCc1ccc(C(=O)NNc2cc(Cl)ccc2Cl)cc1`, for which the activation was 16.7% (active).

Turning to `Cc1nnc(NC(=O)CSc2ncnc3c2cnn3-c2ccccc2C)s1`, the activation was 14% (active). As for `CCN(CC)CC(C(=O)N(CC)CC)P(=O)(c1ccccc1)c1ccccc1` (stereo not drawn), the activation is 6.63% (inactive).

As to `Cn1cc(/C=C/c2cc[n+](C)cc2)c2cc(F)ccc21`, the activation is 6.92% (inactive).

Turning to `CCc1cc(C(=O)Nc2ccc(OC)nc2)sc1C`, the activation is 4.99% (inactive).

On to `Cc1ccc(NC(=O)COC(=O)c2csc3c2CCC(C)C3)cc1S(=O)(=O)N1CCCCC1` (stereo not drawn), for which the activation was 3.56% (inactive). Then `COc1ccc(C)cc1NC(=O)CC1COc2ccccc2O1` (stereo not drawn), with 8.38% (inactive); and `C=CCn1cccc(C(=O)Nc2ccc(OC)c(Cl)c2)c1=O`, with 7.57% (inactive); and `O=C(/C=C/c1cn(CC(O)CN2CCCCCC2)c2ccccc12)c1cccs1` (stereo not drawn), with 13.4% (active). The figure for `CCCN1C=CC(=CC=C(C#N)C#N)C=C1` is 28% (active); for `CCOc1ccc(CNC(=O)c2ccc(Sc3ccc(Cl)cc3)c(NC(C)=O)c2)cc1` it is 16.5% (active). For `C#CC[N+](C)(C)CCCCCCCCCC`, the activation is 45.3% (active). Then `Cc1cc2nc(C3CCCN(C(=O)NCc4ccccc4)C3)[nH]c2cc1C` (stereo not drawn), with 35.4% (active); and `Cc1ccc(S(=O)(=O)N2CCOCC2)cc1NC(=O)CSc1nccn1C`, with 11.4% (inactive).

On to `COc1cc(OC)c(C(=O)OC(C)C(=O)Nc2cccc(C(F)(F)F)c2)cc1OC` (stereo not drawn), for which the activation was 32.5% (active). Consider `CNc1c2cccc(C)c2nc2c(C(=O)NCCN(C)C)cccc12`, for which the activation was 0.42% (inactive). Then `N#CC1(NC(=O)CN2CCN(S(=O)(=O)c3ccccc3F)CC2)CCCC1`, with 2.39% (inactive); and `O=C1CCN2C=Nc3cccc4ccc1c2c34`, with 13.7% (active).

As to `CC1CN/C(=C\C(=O)c2ccc(Br)cc2)C(=O)N1` (stereo not drawn), the activation was 2.08% (inactive). Then `COc1ccc(-[n+]2c(C)cc(/C=C3\Sc4ccccc4N3C)cc2C)cc1`, with 249% (active).

Turning to `Cc1ccc(Cn2c(Sc3nnc(C)s3)nc3c2c(=O)[nH]c(=O)n3C)cc1`, the activation was 108% (active).

Consider `O=C(NN1C(=O)/C(=C/c2ccc(O)cc2)SC1=S)c1cccc(O)c1`, for which the activation was 12.5% (active). Then `COc1ccc(NC(=O)c2cc(C)on2)cc1OC`, with 6.63% (inactive). Then `O=[N+]([O-])c1ccc(N2N=C(c3ccccc3)CC2c2ccccc2O)cc1` (stereo not drawn), with 127% (active); and `CCC12OC(=N)C(C#N)(C1C)C(C#N)(C#N)C(c1ccccc1)O2` (stereo not drawn), with 2.9% (inactive); and `CCCCCCN1C=CC(=C/C=C(\C#N)C(=O)OCC)C=C1`, with 501% (active). Take `COc1ccc(C(Nc2ccc(S(=O)(=O)NCC3CCCO3)cc2)C(=O)NC(C)(C)C)cc1OC` (stereo not drawn): the activation was 9.44% (inactive). The figure for `CCOC(=O)/C(C#N)=C\c1ccc(N2CCN(C/C=C/c3ccccc3)CC2)cc1` is 4.67% (inactive); for `C=CCOc1ccc(CNc2ccc3[nH]c(=O)[nH]c3c2)cc1OCC` it is 25% (active). Then `COc1cc(OC)c(OC)cc1/C=C1/Cc2ccccc2C1=O`, with 8.78% (inactive). Turning to `Cc1nnc(SCC(=O)NC(C)(C)C)n1C1CCCCC1`, the activation is 45% (active). As for `COc1ccc(-c2nc(/C=C3\C(C)=Nc4ccccc43)c(O)o2)cc1`, the activation is 12.1% (active). Then `CC(C)(CO)NCC#Cc1ccccc1`, with 5.16% (inactive). `CCOC(=O)C(=O)Nc1nnc(COc2ccccc2)s1`: the activation is 9.76% (inactive). The figure for `CCN(CC)c1ccc(/C=C(/C#N)C(=O)NC(C)C)o1` is 9.75% (inactive); for `CCN(CC(=O)Nc1ccccc1C(=O)NC1CC1)Cc1cccs1` it is 89.2% (active).

With `COc1ccc(C2C(C(C)=O)=C(C)N=c3s/c(=C\c4cc(C)n(C)c4C)c(=O)n32)c(OC)c1` (stereo not drawn), the activation was 15% (active).

For the compound `O=C1CCC/C(=N/NC(=O)c2sc3ccccc3c2Cl)C1`, the activation was 7.01% (inactive).

As to `COc1ccccc1N1C(=O)C2C(C(=O)c3ccccc3)=NN(c3ccccc3)C2C1=O` (stereo not drawn), the activation was 11.7% (active). Then `Cc1cccc(/C=N/NC(=O)C(C)Nc2cccc3ccccc23)n1` (stereo not drawn), with 46.1% (active). Then `CCOc1cccc2c1OC1(C)CC2NC(=O)N1c1cccc(C(=O)NCc2ccccn2)c1` (stereo not drawn), with 5.07% (inactive); and `CSc1nc2ccccc2n1CC(=O)Nc1c(C)cccc1C`, with 12.7% (active); and `CCOC(=O)c1cc2c(s1)-c1ccccc1CC2`, with 0.58% (inactive). Then `O=C(COc1ccccc1)NC(=S)Nc1cccc(NC(=O)c2ccccc2Cl)c1`, with 7.06% (inactive); and `COc1ccc(OC)c(NC(=O)c2cc(S(=O)(=O)N(C)C)ccc2N2CCCC2)c1`, with 7.08% (inactive). On to `CC(=O)Nc1ccc(N2C(=O)CSC2c2ccc(F)cc2)cc1` (stereo not drawn), for which the activation is 81.7% (active). The figure for `COc1ccc(CCNc2cc(C)[nH]c(=O)c2)cc1OC` is 5.18% (inactive); for `Cn1cc(Cl)c(-c2nc3ccccc3[nH]2)n1` it is 20.4% (active). As to `CCOC(=O)/C(=C\c1c[nH]c2ccccc12)NC(C)=O`, the activation was 31.7% (active). The figure for `Cc1ccc(S(=O)(=O)NCCCCCC(=O)Nc2ccccc2C)cc1` is 34.1% (active); for `CSC1=NSC2=NC(=O)/C(=C/c3coc4ccccc4c3=O)C(=N)N12` it is 3.64% (inactive); for `CC1CCN(c2ccc3c(c2)S(=O)(=O)c2cccc(C(=O)NCc4cccc(F)c4)c2C3=O)CC1` it is 8.22% (inactive). Turning to `COc1cc(OC)cc(-c2c(-c3cccs3)c3cc(-c4ccc(SC)cc4)ccc3n2C)c1`, the activation is 25.8% (active). Then `Cn1c(=O)c(NCCO)c2c3c(cccc31)C(=O)c1ccccc1-2`, with 4.78% (inactive); and `COc1cccc(OC)c1C(=O)NNC(=O)c1ccccc1-n1cccc1`, with -0.16% (inactive).

For the compound `C/C(O)=c1/ccc2cccc3nc(C)nc1c23`, the activation was 62.2% (active).

On to `COc1ccc(-c2nnc(SCC(=O)c3ccc[nH]3)n2-c2ccccc2)cc1`, for which the activation is 15.9% (active). Then `O=C(COc1ccccc1Cl)N1CCN(c2ccccn2)CC1`, with 10.9% (inactive). The figure for `O=C(O)CCC(=O)Nc1cc(C(F)(F)F)cc(C(F)(F)F)c1` is 30.5% (active); for `COc1cccc(CC(NC(C)=O)C(=O)NC2CCN(c3nc(C)cc(C)c3C#N)CC2)c1OC` (stereo not drawn) it is 34% (active); for `CCN1C(=S)N[C@@H](CCc2ccccc2)[C@H](C(=O)OC)[C@H]1C` it is 57.4% (active). Then `COc1ccc(N2C(N)=NC(N)=NC2(C)C)cc1`, with 1.33% (inactive).

With `Cc1ccc(NC(=O)Nc2ccc(F)cc2)cc1Cl`, the activation was 20.6% (active). Then `CCN1/C(=C/c2ccc3cc(C)ccc3[n+]2CC)Sc2ccccc21`, with 68.1% (active); and `Cc1cc(=O)oc(C)c1C(=O)Nc1ccc2ncccc2c1`, with 6.03% (inactive); and `O=C(Nc1ccccc1)OC1CCC2CC1CCC2OC(=O)Nc1ccccc1` (stereo not drawn), with 7.87% (inactive).

Consider `C=CCN1C(=O)[C@@H]2Cc3c([nH]c4ccccc34)C(c3ccc(O)cc3)N2C1=S` (stereo partly drawn), for which the activation is 4.94% (inactive).

For `c1ccc(-n2ncc(-c3nn[nH]n3)n2)cc1`, the activation was 163% (active). Then `O=C1NCCCCC1NS(=O)(=O)c1cccc(C(F)(F)F)c1` (stereo not drawn), with 7.86% (inactive); and `Cc1cc(C)n2nc(C(=O)N3CCCC(Nc4ccc(C(C)C)cc4)C3)cc2n1` (stereo not drawn), with 11.9% (active); and `O=C(c1ccccn1)N(Cc1cccs1)C1(C(=O)NC2CCCCC2)CCCCC1`, with 1.46% (inactive). Then `CCCCc1ccc(NC(=O)N2CCNC(=O)C2CC(=O)Nc2ccsc2C(=O)OC)cc1` (stereo not drawn), with 5.97% (inactive); and `Cc1c(Br)c(C(=O)N2CCc3ccccc32)nn1C`, with 3.1% (inactive).

For `COC(=O)c1cc2c(=O)c3ccccc3oc2nc1/C=C/N(C)C`, the activation is 5.31% (inactive). The figure for `COC1C/C(=N\O)C2OC(c3ccccc3)OCC2O1` (stereo not drawn) is 6.29% (inactive); for `CN1CCS/C1=C/C=C1\SC(=S)N(CC(=O)O)C1=O` it is 122% (active); for `CCN1C(=O)[C@@H]2Cc3c([nH]c4ccccc34)C(c3ccc(OC)cc3)N2C1=S` (stereo partly drawn) it is 6.48% (inactive). Then `Cc1ccc(/C=C2\Oc3c(ccc(O)c3CN3CCN(C)CC3)C2=O)cc1`, with 1.83% (inactive); and `COCCCn1c(=O)/c(=C\c2cccc(OC)c2OC)s/c1=C(/C#N)C(=O)Nc1ccc(C(=O)O)cc1`, with 22.2% (active). As for `COc1cc(NC(=O)[C@@H]2CCCN2S(=O)(=O)c2cccc3cccnc23)cc(OC)c1OC`, the activation was 7.77% (inactive). With `CN(C)c1ccc(/C=C(/C(=O)c2ccc(Cl)cc2Cl)n2cncn2)cc1`, the activation was 4.11% (inactive).
